Laboratory results: ChEMBL document CHEMBL4351015, “Design, synthesis and biological evaluation of 3-(imidazo[1,2-a]pyrazin-3-ylethynyl)-2-methylbenzamides as potent and selective pan-tropomyosin receptor kinase (TRK) inhibitors” (Eur J Med Chem, 2019)

What was measured:
[1] = target: Tyrosine-protein kinase ABL1 (Homo sapiens, UniProt P00519); assay: Inhibition of recombinant full length human His-tagged ABL1 expressed in baculovirus infected insect cells using tyr 02 as substrate incubated for 2 hr by Z'-Lyte assay
[2] = target: T1, BDNF/NT-3 growth factors receptor (Homo sapiens, UniProt Q16620); assay: Inhibition of recombinant human His-tagged TrkB catalytic domain (526 to 838 residues) expressed in baculovirus expression system using tyr 01 as substrate incubated for 1 hr by Z'-Lyte assay
Target sequence in this assay (Q16620 whole entry, the tested form may be a part): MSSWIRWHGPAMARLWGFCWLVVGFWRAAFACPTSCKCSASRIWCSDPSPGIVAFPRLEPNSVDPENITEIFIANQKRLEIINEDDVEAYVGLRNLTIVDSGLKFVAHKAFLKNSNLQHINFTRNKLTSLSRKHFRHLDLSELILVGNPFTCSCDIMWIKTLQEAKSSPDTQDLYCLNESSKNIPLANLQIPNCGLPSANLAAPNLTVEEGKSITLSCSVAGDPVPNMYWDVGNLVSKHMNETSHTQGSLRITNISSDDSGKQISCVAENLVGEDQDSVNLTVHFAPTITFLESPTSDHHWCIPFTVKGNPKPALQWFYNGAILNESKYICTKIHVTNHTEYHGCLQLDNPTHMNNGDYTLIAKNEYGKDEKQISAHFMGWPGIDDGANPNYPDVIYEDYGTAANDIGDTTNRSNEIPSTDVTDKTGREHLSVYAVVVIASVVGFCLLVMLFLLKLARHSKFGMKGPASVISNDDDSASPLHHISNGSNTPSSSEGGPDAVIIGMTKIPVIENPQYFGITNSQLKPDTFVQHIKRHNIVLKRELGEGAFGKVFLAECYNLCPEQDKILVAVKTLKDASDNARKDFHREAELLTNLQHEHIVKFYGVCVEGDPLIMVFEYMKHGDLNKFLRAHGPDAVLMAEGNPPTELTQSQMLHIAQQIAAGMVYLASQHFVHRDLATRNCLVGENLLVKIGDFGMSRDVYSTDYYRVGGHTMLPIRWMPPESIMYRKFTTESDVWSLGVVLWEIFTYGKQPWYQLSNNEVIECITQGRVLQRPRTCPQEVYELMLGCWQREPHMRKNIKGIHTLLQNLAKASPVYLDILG

[3] = target: High affinity nerve growth factor receptor (Homo sapiens, UniProt P04629); assay: Inhibition of recombinant human His-tagged TrkA catalytic domain (441 to 796 residues) expressed in baculovirus expression system using tyr 01 as substrate incubated for 1 hr by Z'-Lyte assay
[4] = target: T1, BDNF/NT-3 growth factors receptor; assay: Inhibition of BDNF-induced TrkB (unknown origin) activation transfected in human SH-SY5Y cells assessed as decrease in Erk phosphorylation incubated for 6 hrs followed by BDNF addition further incubated for 30 mins by Western blot analysis; type: cell-based
Outline: (§1)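 SH-SY5Y-TrkB stable transfectants were pretreated with 0–2.0 µM compound for 6 h, then given BDNF 10 ng/mL or none for 30 min. Lysates were run on 8–12% SDS-PAGE, blotted to PVDF and blocked in 5% BSA. Primary antibodies were applied overnight at 4 °C, then HRP secondary, with ECL detection. Phospho and total TrkB, PLC-γ1, Akt (Ser473, Thr308) and Erk were probed, with GAPDH as control.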
Target sequence in this assay (Q16620 32-822 limits assumed): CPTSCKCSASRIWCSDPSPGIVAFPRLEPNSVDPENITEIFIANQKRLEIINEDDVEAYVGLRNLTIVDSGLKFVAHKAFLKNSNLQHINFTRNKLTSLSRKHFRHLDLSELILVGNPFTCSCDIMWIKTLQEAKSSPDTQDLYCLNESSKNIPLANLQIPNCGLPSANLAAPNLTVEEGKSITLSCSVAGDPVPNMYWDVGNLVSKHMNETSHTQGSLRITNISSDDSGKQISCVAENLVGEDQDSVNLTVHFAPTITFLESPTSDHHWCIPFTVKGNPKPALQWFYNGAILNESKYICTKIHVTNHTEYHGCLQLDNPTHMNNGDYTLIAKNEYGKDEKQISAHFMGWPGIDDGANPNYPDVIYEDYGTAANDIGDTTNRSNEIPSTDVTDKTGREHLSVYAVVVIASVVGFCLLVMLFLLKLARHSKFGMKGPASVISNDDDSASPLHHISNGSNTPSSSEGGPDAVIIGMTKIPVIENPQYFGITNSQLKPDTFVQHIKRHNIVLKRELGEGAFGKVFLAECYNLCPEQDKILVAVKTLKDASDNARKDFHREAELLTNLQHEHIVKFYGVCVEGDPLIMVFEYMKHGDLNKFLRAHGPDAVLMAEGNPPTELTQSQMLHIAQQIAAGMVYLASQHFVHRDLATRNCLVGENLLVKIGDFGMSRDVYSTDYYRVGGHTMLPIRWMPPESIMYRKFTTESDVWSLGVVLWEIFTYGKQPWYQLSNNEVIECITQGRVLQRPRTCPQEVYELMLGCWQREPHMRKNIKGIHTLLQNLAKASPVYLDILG

SH-SY5Y [5] = assay: Inhibition of BDNF-induced cell invasion in human SH-SY5Y cells transfected with TrkB (unknown origin) at 200 nM incubated for 24 hrs by crystal violet staining microscopy-based matrigel assay relative to control; type: functional
Outline: (§2)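 Invasion through Matrigel chambers: 1.5 X 10⁶ SH-SY5Y-TrkB cells in FBS-free medium with 0, 8, 40 or 200 nM compound were placed on top. Complete medium with or without BDNF 10 ng/mL went below. After 24 h at 37 °C, cells were fixed in methanol and stained with 0.25% crystal violet, and top-surface cells were removed. Six random fields were counted at 200X; mean of three independent experiments.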

SH-SY5Y [6] = assay: Inhibition of BDNF-induced cell migration in human SH-SY5Y cells transfected with TrkB (unknown origin) at 8 nM incubated for 24 hrs by crystal violet staining microscopy based transwell assay relative to control; type: functional
Outline: (§3)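 Transwell migration: 1.5 X 10⁶ SH-SY5Y-TrkB cells in FBS-free medium containing 0, 8, 40 or 200 nM compound went in the top chamber. The bottom chamber held complete medium with or without BDNF 10 ng/mL. After 24 h at 37 °C, cells were methanol-fixed and stained with 0.25% crystal violet, and non-migrated cells were removed. Cells were counted in six random fields at 200X; mean of three independent experiments.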

SH-SY5Y [7] = assay: Inhibition of BDNF-induced cell migration in human SH-SY5Y cells transfected with TrkB (unknown origin) at 200 nM incubated for 24 hrs by crystal violet staining microscopy based transwell assay relative to control; type: functional; outline: as §3
[8] = Ratio of drug concentration in brain to blood of Sprague-Dawley rat at 25 mg/kg, po administered via gavage incubated for 8 hrs by LC/MS-MS analysis; type: ADME, organism-based; settings: brain and blood, read-out: BBR
SH-SY5Y [9] = assay: Inhibition of BDNF-induced cell invasion in human SH-SY5Y cells transfected with TrkB (unknown origin) incubated for 24 hrs by crystal violet staining microscopy-based matrigel assay; type: functional; outline: as §2
[10] = Drug concentration in Sprague-Dawley rat brain at 25 mg/kg, po administered via gavage incubated for 2 hrs by LC/MS-MS analysis; type: ADME, organism-based; settings: read-out: Ct
[11] = Drug concentration in Sprague-Dawley rat brain at 25 mg/kg, po administered via gavage incubated for 8 hrs by LC/MS-MS analysis; type: ADME, organism-based; settings: read-out: Ct
SH-SY5Y [12] = assay: Inhibition of BDNF-induced cell invasion in human SH-SY5Y cells transfected with TrkB (unknown origin) at 8 nM incubated for 24 hrs by crystal violet staining microscopy-based matrigel assay relative to control; type: functional; outline: as §2
SH-SY5Y [13] = assay: Inhibition of cell migration in human SH-SY5Y cells transfected with TrkB (unknown origin) assessed as reduction in BDNF-induced wound closure at 200 nM incubated for 24 hrs by bright field microscopy relative to control; type: functional
Outline: (§4)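 SH-SY5Y-TrkB monolayers were grown to near confluence and scratched with a pipette tip, then washed with PBS. Cells were incubated 24 h in MEM/F-12 with 2% FBS, with or without BDNF 10 ng/mL and with compound. Three random fields were imaged by bright-field microscopy and % wound closure was measured. Run three times, each in triplicate.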

[14] = target: T1, BDNF/NT-3 growth factors receptor; assay: Inhibition of TrkB (unknown origin) transfected in human SH-SY5Y cells assessed as decrease in BDNF-induced TrkB phosphorylation incubated for 6 hrs followed by BDNF addition further incubated for 30 mins by Western blot analysis; type: cell-based; outline: as §1
Target sequence in this assay (Q16620 32-822 limits assumed): as above

[15] = Drug concentration in Sprague-Dawley rat brain at 25 mg/kg, po administered via gavage incubated for 0.5 hrs by LC/MS-MS analysis; type: ADME, organism-based; settings: read-out: Ct
SH-SY5Y [16] = assay: Inhibition of cell migration in human SH-SY5Y cells transfected with TrkB (unknown origin) assessed as reduction in BDNF-induced wound closure at 8 nM incubated for 24 hrs by bright field microscopy relative to control; type: functional; outline: as §4
[17] = target: RAC-alpha serine/threonine-protein kinase (Homo sapiens, UniProt P31749); assay: Effect on ATK phosphorylation in BDNF-induced human SH-SY5Y cells up to 2 uM preincubated for 6 hrs followed by BDNF addition and measured after 30 mins by Western blot analysis; type: cell-based; settings: 0.5 h
[18] = Effect on ERK phosphorylation in BDNF-induced human SH-SY5Y cells up to 2 uM preincubated for 6 hrs followed by BDNF addition and measured after 30 mins by Western blot analysis; type: cell-based; settings: 0.5 h
SH-SY5Y [19] = assay: Neurotoxicity in human SH-SY5Y cells assessed as reduction in cell viability incubated for 72 hrs by CCK8 assay; type: toxicity, cell-based
[20] = target: T1, BDNF/NT-3 growth factors receptor; assay: Inhibition of BDNF-induced TrkB (unknown origin) activation transfected in human SH-SY5Y cells assessed as decrease in Akt phosphorylation at Thr308 residue incubated for 6 hrs followed by BDNF addition further incubated for 30 mins by Western blot analysis; type: cell-based; outline: as §1
Target sequence in this assay (Q16620 32-822 limits assumed): as above

SH-SY5Y [21] = assay: Inhibition of BDNF-induced cell migration in human SH-SY5Y cells transfected with TrkB (unknown origin) at 40 nM incubated for 24 hrs by crystal violet staining microscopy based transwell assay relative to control; type: functional; outline: as §3
[22] = target: NT-3 growth factor receptor (Homo sapiens, UniProt Q16288); assay: Inhibition of recombinant human His-tagged TrkC cytoplasmic domain (510 to 825 residues) expressed in baculovirus using tyr 01 as substrate incubated for 1 hr by Z'-Lyte assay
SH-SY5Y [23] = assay: Inhibition of cell migration in human SH-SY5Y cells transfected with TrkB (unknown origin) assessed as reduction in BDNF-induced wound closure at 40 nM incubated for 24 hrs by bright field microscopy relative to control; type: functional; outline: as §4
[24] = Plasma concentration in Sprague-Dawley rat at 25 mg/kg, po administered via gavage incubated for 2 hrs by LC/MS-MS analysis; type: ADME, organism-based
[25] = Ratio of drug concentration in brain to blood of Sprague-Dawley rat at 25 mg/kg, po administered via gavage incubated for 0.5 hrs by LC/MS-MS analysis; type: ADME, organism-based; settings: brain and blood, read-out: BBR
SH-SY5Y [26] = assay: Inhibition of BDNF-induced cell invasion in human SH-SY5Y cells transfected with TrkB (unknown origin) at 40 nM incubated for 24 hrs by crystal violet staining microscopy-based matrigel assay relative to control; type: functional; outline: as §2
SH-SY5Y [27] = assay: Antiproliferative activity against human SH-SY5Y cells transfected with TrkB (unknown origin) assessed as reduction in cell viability incubated for 72 hrs by CCK8 assay; type: functional, cell-based
Outline: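 SH-SY5Y-TrkB cells (SH-SY5Y stably transfected with pRP-TrkB, kept under 0.5 µg/ml puromycin in 1:1 MEM/F-12 with 10% FBS) seeded at 1500-3000/well, left overnight. Compounds 0.000457–3 µM were then added with or without BDNF 10 ng/ml for 72 h. Read-out by CCK8. IC50 came from concentration-response curve fitting, reported as mean ± SD from at least three independent experiments.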

[28] = Plasma concentration in Sprague-Dawley rat at 25 mg/kg, po administered via gavage incubated for 8 hrs by LC/MS-MS analysis; type: ADME, organism-based
[29] = Ratio of drug concentration in brain to blood of Sprague-Dawley rat at 25 mg/kg, po administered via gavage incubated for 2 hrs by LC/MS-MS analysis; type: ADME, organism-based; settings: brain and blood, read-out: BBR
[30] = target: T1, BDNF/NT-3 growth factors receptor; assay: Inhibition of TrkB (unknown origin) transfected in human SH-SY5Y cells assessed as decrease in BDNF-induced TrkB phosphorylation at >=16 nM incubated for 6 hrs followed by BDNF addition further incubated for 30 mins by Western blot analysis; type: cell-based; outline: as §1
Target sequence in this assay (Q16620 32-822 limits assumed): as above

SH-SY5Y [31] = assay: Inhibition of BDNF-induced cell migration in human SH-SY5Y cells transfected with TrkB (unknown origin) incubated for 24 hrs by crystal violet staining microscopy based transwell assay; type: functional; outline: as §3
[32] = Plasma concentration in Sprague-Dawley rat at 25 mg/kg, po administered via gavage incubated for 0.5 hrs by LC/MS-MS analysis; type: ADME, organism-based
[33] = target: T1, BDNF/NT-3 growth factors receptor; assay: Inhibition of BDNF-induced TrkB (unknown origin) activation transfected in human SH-SY5Y cells assessed as decrease in PLCgamma1 phosphorylation incubated for 6 hrs followed by BDNF addition further incubated for 30 mins by Western blot analysis; type: cell-based; outline: as §1
Target sequence in this assay (Q16620 32-822 limits assumed): as above

Chain of High affinity nerve growth factor receptor (P04629 whole entry, the tested form may be a part): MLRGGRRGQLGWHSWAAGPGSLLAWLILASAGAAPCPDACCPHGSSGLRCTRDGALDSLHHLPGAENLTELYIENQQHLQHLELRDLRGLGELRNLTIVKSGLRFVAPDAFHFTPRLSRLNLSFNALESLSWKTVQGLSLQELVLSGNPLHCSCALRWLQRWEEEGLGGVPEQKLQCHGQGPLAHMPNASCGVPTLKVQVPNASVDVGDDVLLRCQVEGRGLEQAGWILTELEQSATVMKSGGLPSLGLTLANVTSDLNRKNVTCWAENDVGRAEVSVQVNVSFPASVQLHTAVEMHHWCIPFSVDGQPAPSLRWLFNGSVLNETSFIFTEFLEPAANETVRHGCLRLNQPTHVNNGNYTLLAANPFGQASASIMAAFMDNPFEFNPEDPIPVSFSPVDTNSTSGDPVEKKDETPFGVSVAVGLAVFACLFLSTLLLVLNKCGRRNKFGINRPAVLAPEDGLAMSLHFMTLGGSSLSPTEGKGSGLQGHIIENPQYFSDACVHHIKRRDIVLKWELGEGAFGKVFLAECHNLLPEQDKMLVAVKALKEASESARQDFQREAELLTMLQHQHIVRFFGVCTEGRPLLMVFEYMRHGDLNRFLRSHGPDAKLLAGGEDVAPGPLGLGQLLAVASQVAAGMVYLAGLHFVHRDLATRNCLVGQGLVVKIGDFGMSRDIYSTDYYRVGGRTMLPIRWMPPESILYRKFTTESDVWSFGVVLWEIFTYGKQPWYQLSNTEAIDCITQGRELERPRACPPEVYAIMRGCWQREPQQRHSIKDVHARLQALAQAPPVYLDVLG
Chain of Tyrosine-protein kinase ABL1 (P00519 whole entry, the tested form may be a part): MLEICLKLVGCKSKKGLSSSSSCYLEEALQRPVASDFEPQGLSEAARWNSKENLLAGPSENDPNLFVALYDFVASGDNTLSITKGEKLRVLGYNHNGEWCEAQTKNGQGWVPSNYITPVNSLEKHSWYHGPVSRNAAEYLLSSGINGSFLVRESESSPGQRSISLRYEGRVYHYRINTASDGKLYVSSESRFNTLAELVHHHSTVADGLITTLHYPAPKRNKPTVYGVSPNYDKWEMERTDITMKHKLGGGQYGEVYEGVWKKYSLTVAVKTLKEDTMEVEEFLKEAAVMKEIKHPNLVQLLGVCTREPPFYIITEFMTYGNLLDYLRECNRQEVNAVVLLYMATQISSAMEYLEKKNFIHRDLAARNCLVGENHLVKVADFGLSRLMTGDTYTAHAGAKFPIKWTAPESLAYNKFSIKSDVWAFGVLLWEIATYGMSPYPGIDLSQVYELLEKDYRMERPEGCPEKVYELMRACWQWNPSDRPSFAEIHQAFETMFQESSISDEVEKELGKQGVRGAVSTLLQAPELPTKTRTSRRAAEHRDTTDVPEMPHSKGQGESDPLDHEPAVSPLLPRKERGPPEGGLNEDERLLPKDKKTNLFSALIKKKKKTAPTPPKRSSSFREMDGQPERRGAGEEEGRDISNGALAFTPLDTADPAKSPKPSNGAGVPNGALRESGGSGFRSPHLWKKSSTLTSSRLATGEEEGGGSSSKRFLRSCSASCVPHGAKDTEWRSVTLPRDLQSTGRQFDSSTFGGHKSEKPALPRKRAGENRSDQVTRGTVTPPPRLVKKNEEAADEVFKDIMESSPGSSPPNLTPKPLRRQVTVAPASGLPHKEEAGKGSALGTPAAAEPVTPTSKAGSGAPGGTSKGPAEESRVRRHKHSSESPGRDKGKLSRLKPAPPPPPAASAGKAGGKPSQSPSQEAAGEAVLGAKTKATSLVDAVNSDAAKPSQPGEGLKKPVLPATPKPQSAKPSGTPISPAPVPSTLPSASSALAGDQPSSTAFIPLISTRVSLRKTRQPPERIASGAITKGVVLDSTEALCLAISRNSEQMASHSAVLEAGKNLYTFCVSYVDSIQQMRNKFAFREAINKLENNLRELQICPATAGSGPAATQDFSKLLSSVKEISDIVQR
Chain of NT-3 growth factor receptor (Q16288 whole entry, the tested form may be a part): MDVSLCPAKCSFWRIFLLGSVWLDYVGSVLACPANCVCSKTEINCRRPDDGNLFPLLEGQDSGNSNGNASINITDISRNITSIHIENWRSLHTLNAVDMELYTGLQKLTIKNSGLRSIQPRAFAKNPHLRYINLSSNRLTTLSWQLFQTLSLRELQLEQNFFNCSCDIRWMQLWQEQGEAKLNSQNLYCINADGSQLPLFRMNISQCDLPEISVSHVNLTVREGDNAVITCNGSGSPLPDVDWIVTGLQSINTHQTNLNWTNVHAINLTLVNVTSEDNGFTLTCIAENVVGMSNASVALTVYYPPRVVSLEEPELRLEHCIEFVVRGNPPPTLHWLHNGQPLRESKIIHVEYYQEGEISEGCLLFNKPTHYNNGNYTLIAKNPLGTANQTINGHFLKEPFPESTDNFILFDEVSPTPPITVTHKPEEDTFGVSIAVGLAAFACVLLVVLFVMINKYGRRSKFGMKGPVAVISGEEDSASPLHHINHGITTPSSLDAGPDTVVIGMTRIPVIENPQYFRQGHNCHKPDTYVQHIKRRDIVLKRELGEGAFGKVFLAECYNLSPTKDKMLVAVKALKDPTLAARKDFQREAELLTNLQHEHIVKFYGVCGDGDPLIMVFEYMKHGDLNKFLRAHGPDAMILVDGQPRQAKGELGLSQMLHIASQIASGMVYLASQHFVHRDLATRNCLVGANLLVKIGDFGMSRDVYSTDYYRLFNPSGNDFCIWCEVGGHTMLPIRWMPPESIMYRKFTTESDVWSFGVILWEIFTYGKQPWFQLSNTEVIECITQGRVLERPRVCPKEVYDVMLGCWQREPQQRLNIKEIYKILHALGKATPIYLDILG
Chain of RAC-alpha serine/threonine-protein kinase (P31749 whole entry): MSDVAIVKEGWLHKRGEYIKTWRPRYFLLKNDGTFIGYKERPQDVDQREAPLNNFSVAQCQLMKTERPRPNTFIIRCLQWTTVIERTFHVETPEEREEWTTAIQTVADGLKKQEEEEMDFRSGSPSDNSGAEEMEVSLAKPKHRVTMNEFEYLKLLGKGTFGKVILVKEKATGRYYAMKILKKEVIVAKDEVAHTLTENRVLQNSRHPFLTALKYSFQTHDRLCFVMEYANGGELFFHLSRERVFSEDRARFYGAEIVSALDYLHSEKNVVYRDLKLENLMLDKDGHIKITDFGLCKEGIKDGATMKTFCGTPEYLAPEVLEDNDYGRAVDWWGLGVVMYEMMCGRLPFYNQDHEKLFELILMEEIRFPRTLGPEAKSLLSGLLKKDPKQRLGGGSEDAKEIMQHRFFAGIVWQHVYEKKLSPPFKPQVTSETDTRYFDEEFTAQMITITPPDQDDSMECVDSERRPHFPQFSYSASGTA

Molecule `Cc1c(C#Cc2cnc3cnc(-c4ccccc4)cn23)cccc1C(=O)Nc1cc(CN2CCN(C)CC2)cc(C(F)(F)F)c1` has an IC50 [1] of over 1000 nM, an IC50 [2] of 22.7 nM and an IC50 [3] of 29.2 nM.

For `Cc1c(C#Cc2cnc3cnc(-c4ccc(N)cc4)cn23)cccc1C(=O)Nc1cc(CN2CCN(C)CC2)cc(C(C)C)c1`, the inhibition [4] was “Dose-dependent effect”, the inhibition at 0.2 µM (SH-SY5Y [5]) was 85.5% and the inhibition at 0.008 µM (SH-SY5Y [6]) was 22.7%. For the same molecule, the inhibition at 0.2 µM (SH-SY5Y [7]) was 82%, the Kp at 8 h [8] was 8.3 and the IC50 [1] was over 1000 nM. The inhibition (SH-SY5Y [9]) was “Dose-dependent effect”, the IC50 [2] was 10.5 nM and the concentration at 2 h [10] was 0.355 ng/mL. The concentration at 8 h [11] was 0.09 ng/mL, the inhibition at 0.008 µM (SH-SY5Y [12]) was 9.1% and the inhibition at 0.2 µM (SH-SY5Y [13]) was 77.5%. The inhibition [14] was “Dose-dependent effect”, the concentration at 0.5 h [15] was 0.078 ng/mL and the inhibition at 0.008 µM (SH-SY5Y [16]) was 50.1%. For the same molecule, the Activity [17] was “Not Active”, the Activity [18] was “Not Active” and the Activity (SH-SY5Y [19]) was “Non-Toxic”. For the same molecule, the inhibition [20] was “Dose-dependent effect”, the inhibition at 0.04 µM (SH-SY5Y [21]) was 53.3% and the IC50 [22] was 2.95 nM. The inhibition at 0.04 µM (SH-SY5Y [23]) was 76.6%, the concentration at 2 h [24] was 33.2 ng/mL and the IC50 [3] was 2.65 nM. It also gave a Kp at 0.5 h [25] of 6.4, an inhibition at 0.04 µM (SH-SY5Y [26]) of 61.9% and an IC50 (SH-SY5Y [27]) of 58 nM. The concentration at 8 h [28] was 6.52 ng/mL, the Kp at 2 h [29] was 6 and the inhibition [30] was 100%. For the same molecule, the inhibition (SH-SY5Y [31]) was “Dose-dependent effect”, the concentration at 0.5 h [32] was 7.33 ng/mL and the inhibition [33] was “Dose-dependent effect”.

For `Cc1ccc(C(=O)Nc2cc(CN3CCN(C)CC3)cc(C(F)(F)F)c2)cc1C#Cc1cnc2cnccn12`, the IC50 [2] was 9.37 nM and the IC50 [3] was 8.24 nM.

`Cc1c(C#Cc2cnc3cnc(-c4ccc(N)cc4)cn23)cccc1C(=O)Nc1cc(CN2CCN(C)CC2)cc(C(F)(F)F)c1` showed an IC50 [1] of over 1000 nM, an IC50 [2] of 13.1 nM and an IC50 [3] of 7.75 nM.

For `Cc1cc(C#Cc2cnc3cnccn23)cc(C(=O)Nc2cc(CN3CCN(C)CC3)cc(C(F)(F)F)c2)c1`, the IC50 [1] was 449 nM, the IC50 [2] was 178 nM and the IC50 [3] was 132 nM.
